The RNAGym collection of RNA variant scans (doi:10.1126/science.aae0568)
This sample holds only a part of the variants without activity.

B1: tRNA (parent)
chain: GUUCCGUUGGCGUAAUGGUAACGCGUCUCCCUCCUAAGGAGAAGACUGCGGGUUCGAGUCCCGUACGGAACG

Variants of: B1
Assay: yeast fitness relative to wild type (ratio to wild type); higher = fitter; tRNA-Arg(CCU), competitive growth, 37 C, YPD
Summary of the method: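 Variants of the tRNA-Arg(CCU) gene, chemically synthesised with a 3% per-site mutation rate at 69 sites, were placed at the native genomic locus in Saccharomyces cerevisiae. The pooled strains were competed in YPD at 37°C for 24 hours in six parallel replicates. Gene amplicons from the start population and from each end population were read by 100-nucleotide paired-end sequencing. Darwinian fitness relative to wild type came from changes in genotype frequencies; genotypes needed ≥ 100 starting reads, and estimates < 0.5 were set to 0.5.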

Row | Variant | yeast fitness
1 | GUUCCGUUGGCGUAAUGGUAACGCGACUCACUCAUAAGGAGAAGACUCCGGGUUCGAGUCCCGUACGGAUCG | ≤ 0.5
2 | GUUCCGUUGGCGUAAUGGUAACGCCUCUACCUCCUAAGGAGAAGACUCCGGGUUCGAGUACCGUACGGAACG | ≤ 0.5
3 | GUUCCGUUGGCGUAAUGGUAACGCGACUCCAUCCUAAGGAGGAGACUGCGGGUUGGCGUCCCGUACGGAACG | ≤ 0.5
4 | GUUCCGUUGGCGUAAUGGUAACGCGACUCCCUCCUAAGGAGAAGACUGGGGGUUCGAGUCCCGUACCGAACG | ≤ 0.5
5 | GUUCCGUUGGCGUAAUGGUAACGCCUCUCCCUCCUAAGGAGAAGACUGCGAGUACGAGUCCCGUACGGAACG | 0.507
6 | GUUCCGUUGGCGUAAUGGUAACGCCUCUCACUCCUAAGGAGAAGACUGCGGGUUCGAGUCCCGUACGGAACG | 0.792
7 | GUUCCGUUGGCGUAAUGGUAACGCCUCUCCCUCUUAAGGAGAAGACUGCGGGUUCGAGUCCCGUACGGAACG | 0.558
8 | GUUCCGUUGGCGUAAUGGUAACGCCUCUCCCUUCUAAGGAGAAGACGGUGGCUUCGAGUCCCGUACGGAACG | ≤ 0.5
9 | GUUCCGUUGGCGUAAUGGUAACGCCUCUCCCUCCUAAGGACAAGAUUGCGGGUUCGAGUCCCGUACGGAACG | 0.579
10 | GUUCCGUUGGCGUAAUGGUAACGCCUCUCCCUCCUAAGGAGAAGAUUGCCGGUUCGAGUCCCGUACGGAACG | ≤ 0.5
11 | GUUCCGUUGGCGUAAUGGUAACGCGAAUCCUUCCUAAGGAGAAGACUGCGGGUUCGAGUCCCGUACGGAACG | ≤ 0.5
12 | GUUCCGUUGGCGUAAUGGUAACGCCUCUCCCUCCUAAGGAGAAGACUACGGGUUCGAGUGCCGUACGGAACG | ≤ 0.5
13 | GUUCCGUUGGCGUAAUGGUAACGCCUCUCCCUCCUAAGGAGAAAACUGCGGGUUCGAGUCCCGUACGGUACG | 0.622
14 | GUUCCGUUGGCGUAAUGGUAACGCGACUCCCUCUUAAGGAGAAGACUGGGGGUUCGAGUCCCGUACGGAACG | ≤ 0.5
15 | GUUCCGUUGGCGUAAUGGUAACGCCUCUCCCUCCUAAGGAGAAGACUGCGGGUUCGAGUUACGUACGGAACG | ≤ 0.5
16 | GUUCCGUUGGCGUAAUGGUAACGCCUCUCUCUCCUAAGGAGAAGACUGCGGGUUCGAGUCGCGUACGGAACG | 0.526
17 | GUUCCGUUGGCGUAAUGGUAACGCGACUCCCUCCUAAGGAGAAGAUUGCCGGUACGAGUCCCGUACGGAACG | 0.579
18 | GUUCCGUUGGCGUAAUGGUAACGCCUCUCCCUUCUAAGGAGAAGACUGAGGGAUCGAGUCCCGUACAGAACG | ≤ 0.5
19 | GUUCCGUUGGCGUAAUGGUAACGCCUCUCCCGCCUAAGGAAAAGACUGCGGGUUCGAGUCCCGUACGGAACG | 0.565

Row | Variant | yeast fitness
20 | GUUCCGUUGGCGUAAUGGUAACGCGAAUCCCUCCUAAGGAGAAGACUGCGGGUUCGAGUCCCGUACGGAACG | 0.671
21 | GUUCCGUUGGCGUAAUGGUAACGCCUCUCCCUCUUAAGGGGAAGACUGCGGGUACGAGUCCCGUGCGGAACG | 0.582
22 | GUUCCGUUGGCGUAAUGGUAACGCGACUCCCUCCUAAGGUGAAGACUGCGGGUUCGAGUCCCGUCCGGAACG | 0.662
23 | GUUCCGUUGGCGUAAUGGUAACGCGACUCCGUCCUAGGGAGAAGACUGCGGGUUCGAGUCCCAUACGGAACG | ≤ 0.5
24 | GUUCCGUUGGCGUAAUGGUAACGCGACUCCCUCCUAAGGAGAAGACUGUGGGUUCGUGUCCCGUACGGAACG | ≤ 0.5
25 | GUUCCGUUGGCGUAAUGGUAACGCGACUCUCUCCUAAGGAGCAGAUUGCGGGUUCGAGUCCCGUGCGGAACG | 0.859
26 | GUUCCGUUGGCGUAAUGGUAACGCGACUCCCUCCUCAGGAGAAGACUGCGGGUUCGAGUCCCGUACGGAACG | ≤ 0.5
27 | GUUCCGUUGGCGUAAUGGUAACGCUUCUCCCUCCUAAGGAGAAGACUGCGGGUUCGAGUGCCGUACGGAACG | ≤ 0.5
28 | GUUCCGUUGGCGUAAUGGUAACGCGACUCCCUCCUAAGGAGAAGACUGGGGGUUCGAGUCCCGUACGGAACG | 0.616
29 | GUUCCGUUGGCGUAAUGGUAACGCGACUCCCUCCUAAGGAGAAGACUGUGGGUUCGAGUCCCGUACGGAACG | 0.865
30 | GUUCCGUUGGCGUAAUGGUAACGCGACUCCUUCCUAAGGAGAAGACUGCGGGUUCGGGUCCCGUACGGAACG | 0.742
31 | GUUCCGUUGGCGUAAUGGUAACGCUUCUCCCUCCUUAGGAGAAGACUGCGGGUUCCAGUCCCGUCCAGAACG | ≤ 0.5
32 | GUUCCGUUGGCGUAAUGGUAACGCCUCUCCCUCCUAAGGAGAAGACUGCGGGAUUGAGUCCCGUACGGAACG | ≤ 0.5
33 | GUUCCGUUGGCGUAAUGGUAACGCGACUCCCUCCUAAGGCGAAGACUGCGGGUUCGAGUCCCGGACGGAACG | 0.538
34 | GUUCCGUUGGCGUAAUGGUAACGCCUCUCCUUCCUAAGGAGAAGACUGCGGGUUCGAGUCCCGUACGGUACG | 0.77
35 | GUUCCGUUGGCGUAAUGGUAACGCCUCUCCUACCUAAGGAGAAGACUGCGGGUUCGAGUCCCGUACGGAGCG | ≤ 0.5
36 | GUUCCGUUGGCGUAAUGGUAACGCCUCUCCGUCCUAAGGAGAAGACUGCGCGUUCGAGUCCCGUUCGGAACG | ≤ 0.5
37 | GUUCCGUUGGCGUAAUGGUAACGCCUCUGCCUUCUAAGUAGAAGACUGCGGGUUCGUGUCCCGUACGGAACG | ≤ 0.5
38 | GUUCCGUUGGCGUAAUGGUAACGCCUCUCCCUCCUAAGGAGAAGACUGCCGGUUCGAGUCCCGUACGGAACG | 0.627
